Data on 32 compounds can be found in ChEMBL document CHEMBL1131341, “Orally active antimalarial 3-substituted trioxanes: new synthetic methodology and biological evaluation” (J Med Chem, 1998).

In one assay the test system is Plasmodium falciparum. In words: In vitro antimalarial activity in chloroquine-sensitive Plasmodium falciparum NF54. In kind it is functional, organism-based. The gist of the method:
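IC50 (nM) was measured against cultured parasites in quadruplicate and derived from fitted dose-response curves with R² ≥0.989.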

The test system of assay [1] is Plasmodium berghei. In words: Effective in vivo dose ED50 against Plasmodium berghei N after subcutaneous dose at 1,3,10 or 30 mg/kg/day, n=5. The format is functional. Conditions: sc. In short, it runs like this: (§1)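 Mice infected with chloroquine-sensitive P. berghei (N) were dosed daily for 4 days at 1, 3, 10 and 30 mg/kg, with five mice per dose regimen. The ED values were derived from these four dose levels.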

Assay [2] has as its system Plasmodium berghei. In words: Effective in vivo dose ED90 against Plasmodium berghei N on oral administration. In kind it is functional. In short, it runs like this:
as §1

For assay [3], the system named is Plasmodium berghei. Put plainly: Effective in vivo dose ED50 against Plasmodium berghei N after oral dose at 1,3,10 or 30 mg/kg/day, n=5. In kind it is functional. In short, it runs like this:
as §1

The IC50 is the midpoint of a concentration-inhibition curve. Read a low IC50 as greater potency. In the assay with Plasmodium falciparum, `CO[C@@H]1O[C@]2(c3ccc(-c4ccccc4)cc3)CC[C@H]3CCCCC31OO2` displayed a half-maximal inhibitory concentration (IC50) of 76 nM.

With `CO[C@H]1O[C@]2(C)CC[C@H]3CCCCC31OO2`, in the assay on Plasmodium falciparum, the IC50 came to 960 nM. Against the preceding compound, the IC50 is about 13-fold higher.

With `CO[C@@H]1O[C@]2(CF)CC[C@H]3CCCCC31OO2`, inhibition with Plasmodium falciparum was half-maximal at 320 nM (IC50).

As for `CO[C@H]1O[C@]2(c3ccccc3)CC[C@H]3CCCCC31OO2`, the IC50 with Plasmodium falciparum worked out at 38 nM.

The compound `CO[C@H]1O[C@]2(c3cccc4ccccc34)CC[C@H]3CCCCC31OO2` had an IC50 in the assay on Plasmodium falciparum of 44 nM.

In general, ED50 refers to the dose that gives a 50% effect, or the effect in half of the subjects. Lower therefore signals an effect at a small dose. Compound `CO[C@H]1O[C@]2(c3ccc(COC(C)=O)cc3)CC[C@H]3CCCCC31OO2` returned an IC50 in the assay on Plasmodium falciparum of 20 nM. Also, the median effective dose (ED50) was 2.8 mg/kg with Plasmodium berghei [1] and 14 mg/kg with Plasmodium berghei [3]. In the assay with Plasmodium berghei [2], this compound had an ED90 of 22 µM/kg.

In turn, `CO[C@@H]1O[C@]2(c3ccccc3)CC[C@H]3CCCCC31OO2` had an IC50 in the assay on Plasmodium falciparum of 110 nM. In other words, the sub-micromolar range.

As for `COc1ccc([C@@]23CC[C@H]4CCCCC4(OO2)C(OC)O3)cc1` (some centres not stated), the IC50 with Plasmodium falciparum is more than 2500 nM.

`CO[C@@H]1O[C@]2(c3ccc(F)cc3C)CC[C@H]3CCCC[C@@]31OO2` yielded an IC50 with Plasmodium falciparum of 99 nM. This lies in the double-digit nanomolar range.

As for `CO[C@H]1O[C@]2(c3ccc(COCc4ccc(F)cc4)cc3)CC[C@H]3CCCCC31OO2`, the IC50 in the assay with Plasmodium falciparum was determined as 23 nM. For the same compound, the 50% effective dose (ED50) in the assay on Plasmodium berghei [1] is 3.5 mg/kg; in the assay with Plasmodium berghei [3], 3.8 mg/kg. The compound further yielded an ED90 with Plasmodium berghei [2] of 6.8 µM/kg.

`CO[C@H]1O[C@]2(c3ccc(-c4ccccc4)cc3)CC[C@H]3CCCCC31OO2` showed an IC50 in the assay on Plasmodium falciparum of 68 nM.

As for `CO[C@@H]1O[C@]2(c3ccc(F)cc3)CC[C@H]3CCCCC31OO2`, the IC50 in the assay with Plasmodium falciparum was determined as 65 nM.

For the compound `COC(=O)OCc1ccc([C@@]23CC[C@H]4CCCCC4(OO2)[C@H](OC)O3)cc1`, it took 79 nM to reach half-maximal inhibition with Plasmodium falciparum (IC50).

In the assay with Plasmodium falciparum, `CO[C@H]1O[C@]2(c3ccc(CO)cc3)CC[C@H]3CCCCC31OO2` returned an IC50 of 15 nM. Moreover, the 50% effective dose (ED50) came out at 3.4 mg/kg in the assay on Plasmodium berghei [1] and 5.5 mg/kg in the assay on Plasmodium berghei [3]. Further, the ED90 in the assay with Plasmodium berghei [2] is 12 µM/kg.

Take `CO[C@H]1O[C@]2(CF)CC[C@H]3CCCCC31OO2`: in the assay on Plasmodium falciparum, half-maximal inhibition (IC50) was put at 160 nM.

In the assay with Plasmodium falciparum, `CO[C@@H]1O[C@]2(c3cccc4ccccc34)CC[C@H]3CCCCC31OO2` gave an IC50 of 170 nM.

`COCc1ccc([C@@]23CC[C@H]4CCCCC4(OO2)[C@H](OC)O3)cc1`: it took 39 nM to reach half-maximal inhibition in the assay with Plasmodium falciparum (IC50).

In the assay with Plasmodium falciparum, `CO[C@H]1O[C@]2(c3ccc(C(F)(F)F)cc3)CC[C@H]3CCCCC31OO2` registered an IC50 of 53 nM.

As to `CO[C@H]1O[C@]2(c3ccc(F)cc3)CC[C@H]3CCCCC31OO2`, in the assay on Plasmodium falciparum, the concentration for half-maximal inhibition (IC50) turned out to be 30 nM. The 50% effective dose (ED50) in the assay on Plasmodium berghei [1] worked out at 6.8 mg/kg; in the assay with Plasmodium berghei [3], 10 mg/kg. Further, in the assay on Plasmodium berghei [2], the ED90 was 23 µM/kg.

`CO[C@H]1O[C@]2(c3ccc(Cl)cc3)CC[C@H]3CCCCC31OO2` had an IC50 in the assay with Plasmodium falciparum of 55 nM.

As to `COCc1ccc([C@@]23CC[C@H]4CCCCC4(OO2)[C@@H](OC)O3)cc1`, the IC50 in the assay on Plasmodium falciparum was determined as 51 nM.

For `CO[C@@H]1O[C@]2(c3ccc(COCc4ccc(F)cc4)cc3)CC[C@H]3CCCCC31OO2`, the IC50 in the assay with Plasmodium falciparum is 42 nM.

On to `CO[C@@H]1O[C@]2(c3ccc(C(F)(F)F)cc3)CC[C@H]3CCCCC31OO2`, for which, in the assay on Plasmodium falciparum, the half-inhibitory concentration (IC50) was determined as 39 nM.

In the assay with Plasmodium falciparum, `CO[C@@H]1O[C@]2(c3ccc(COC(C)=O)cc3)CC[C@H]3CCCCC31OO2` displayed a half-inhibitory concentration (IC50) of 44 nM.

As for `CO[C@@H]1O[C@@]2(c3ccccc3)OOC13CCCC[C@@H]3CC2C` (some centres not stated), the concentration for half-maximal inhibition (IC50) in the assay with Plasmodium falciparum is 21 nM.

In turn, `CO[C@@H]1O[C@]2(c3ccco3)CC[C@H]3CCCCC31OO2` showed an IC50 in the assay on Plasmodium falciparum of 600 nM.

Turning to `CO[C@H]1O[C@]2(c3ccc(F)cc3C)CC[C@H]3CCCC[C@@]31OO2`, the IC50 in the assay with Plasmodium falciparum worked out at 34 nM.

The compound `CO[C@@H]1O[C@]2(c3ccc(CO)cc3)CC[C@H]3CCCCC31OO2` displayed a concentration for half-maximal inhibition (IC50) in the assay on Plasmodium falciparum of 78 nM.

On to `CO[C@@H]1O[C@]2(c3ccc(Cl)cc3)CC[C@H]3CCCCC31OO2`, for which, in the assay with Plasmodium falciparum, half-maximal inhibition (IC50) was put at 49 nM.

As for `CO[C@H]1O[C@]2(CCC(F)(F)F)CC[C@H]3CCCCC31OO2`, the IC50 with Plasmodium falciparum came out at 84 nM.

In the assay with Plasmodium falciparum, `C[C@@H]1CC[C@H]2[C@@H](C)C(=O)O[C@@H]3O[C@@]4(C)CC[C@@H]1[C@]32OO4` [ARTEMISININ] yielded a concentration for half-maximal inhibition (IC50) of 9.2 nM. For the same compound, the ED50 amounted to 3 mg/kg with Plasmodium berghei [1] and 8.5 mg/kg in the assay on Plasmodium berghei [3].

For `CCN(CC)CCCC(C)Nc1ccnc2cc(Cl)ccc12` (configuration not stated) [CHLOROQUINE], the ED50 in the assay with Plasmodium berghei [1] was found to be 1 mg/kg; with Plasmodium berghei [3], 1.2 mg/kg.
